Assay results reported in ChEMBL document CHEMBL1821688, “Synthesis and biological evaluation of (±)-3-(2-(2-fluorobenzyloxy) naphthalen-6-yl)-2-aminopropanoic acid derivatives as novel PTP1B inhibitors” (Eur J Med Chem, 2011).
pIC50: −log10 of the molar value. The source made the active and inactive calls. The rule behind the calls is not given here.

What was measured:
[1] = target: T1, Tyrosine-protein phosphatase non-receptor type 1 (Homo sapiens, UniProt P18031); test: Inhibition of PTP1B using p-nitrophenyl phosphate as substrate
T1 sequence (P18031 whole entry): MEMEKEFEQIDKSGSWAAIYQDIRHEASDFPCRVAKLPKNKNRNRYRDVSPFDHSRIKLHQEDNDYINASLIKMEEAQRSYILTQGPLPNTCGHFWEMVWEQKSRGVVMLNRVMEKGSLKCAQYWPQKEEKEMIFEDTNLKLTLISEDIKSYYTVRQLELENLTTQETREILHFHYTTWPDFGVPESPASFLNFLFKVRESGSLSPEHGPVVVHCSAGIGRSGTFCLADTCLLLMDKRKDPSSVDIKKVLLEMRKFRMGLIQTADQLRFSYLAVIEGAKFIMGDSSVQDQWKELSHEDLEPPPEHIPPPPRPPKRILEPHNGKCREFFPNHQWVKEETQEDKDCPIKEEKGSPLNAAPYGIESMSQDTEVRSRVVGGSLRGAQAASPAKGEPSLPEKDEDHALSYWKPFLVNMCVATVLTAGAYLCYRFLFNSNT
Procedure, shortened: (§1)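 IC50 values were obtained by regression analysis and reported as mean ± SD of three replicate determinations.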

[2] = Selectivity ratio of IC50 for TCPTP to IC50 for PTP1B
[3] = target: Receptor-type tyrosine-protein phosphatase alpha (Homo sapiens) (UniProt P18433); test: Inhibition of human recombinant PTPalpha at 20 ug/mL
[4] = target: T2, Tyrosine-protein phosphatase non-receptor type 6 (Homo sapiens, UniProt P29350); test: Inhibition of human recombinant SHP1 in Tris buffer of pH 8 at 20 ug/mL
[5] = target: Receptor-type tyrosine-protein phosphatase F (Homo sapiens) (UniProt P10586); test: Inhibition of human recombinant LAR at 20 ug/mL
[6] = target: T3, M-phase inducer phosphatase 2 (Homo sapiens, UniProt P30305); test: Inhibition of human recombinant CDC25B; procedure, shortened: as §1
T3 sequence (P30305 whole entry): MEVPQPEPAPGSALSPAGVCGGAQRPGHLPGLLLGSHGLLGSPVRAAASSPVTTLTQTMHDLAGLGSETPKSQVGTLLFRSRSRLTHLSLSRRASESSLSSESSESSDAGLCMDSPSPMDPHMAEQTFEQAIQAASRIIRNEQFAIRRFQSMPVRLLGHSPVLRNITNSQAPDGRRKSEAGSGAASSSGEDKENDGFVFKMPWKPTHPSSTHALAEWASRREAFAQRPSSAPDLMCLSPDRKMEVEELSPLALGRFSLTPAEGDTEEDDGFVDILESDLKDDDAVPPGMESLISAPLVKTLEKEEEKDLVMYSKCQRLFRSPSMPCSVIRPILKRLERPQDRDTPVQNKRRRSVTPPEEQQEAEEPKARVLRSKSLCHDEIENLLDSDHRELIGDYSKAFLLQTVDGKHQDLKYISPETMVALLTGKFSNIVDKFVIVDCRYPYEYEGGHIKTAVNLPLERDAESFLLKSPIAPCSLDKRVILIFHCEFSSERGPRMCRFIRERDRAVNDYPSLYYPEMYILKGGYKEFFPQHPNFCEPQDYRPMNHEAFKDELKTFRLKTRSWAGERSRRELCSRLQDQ

[7] = target: T4, Tyrosine-protein phosphatase non-receptor type 2 (Homo sapiens, UniProt P17706); test: Inhibition of TCPTP; procedure, shortened: as §1
T4 sequence (P17706 whole entry): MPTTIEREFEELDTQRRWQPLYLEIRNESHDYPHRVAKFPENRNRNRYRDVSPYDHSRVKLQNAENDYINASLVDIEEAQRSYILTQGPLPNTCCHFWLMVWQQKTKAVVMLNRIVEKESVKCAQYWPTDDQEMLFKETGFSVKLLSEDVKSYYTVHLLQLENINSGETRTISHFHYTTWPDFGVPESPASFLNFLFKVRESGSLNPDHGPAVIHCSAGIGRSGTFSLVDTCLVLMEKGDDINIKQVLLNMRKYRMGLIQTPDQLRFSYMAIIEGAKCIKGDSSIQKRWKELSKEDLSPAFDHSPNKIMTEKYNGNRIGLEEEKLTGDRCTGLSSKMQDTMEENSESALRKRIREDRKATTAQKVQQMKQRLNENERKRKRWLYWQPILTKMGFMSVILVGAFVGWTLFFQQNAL

[8] = target: T2, Tyrosine-protein phosphatase non-receptor type 6; test: Inhibition of human recombinant SHP1 in Tris buffer at pH 8 using OMPF as substrate; procedure, shortened: as §1
[9] = target: T5, Tyrosine-protein phosphatase non-receptor type 1 (Homo sapiens) (UniProt P18031); conditions: 2.5 to 10 uM
T5 sequence (whole entry): T1 sequence (P18031 whole entry)

[10] = target: T5, Tyrosine-protein phosphatase non-receptor type 1 (Homo sapiens); conditions: 2.5 to 10 uM; remark: listed apart in the source

T2 sequence (P29350 whole entry): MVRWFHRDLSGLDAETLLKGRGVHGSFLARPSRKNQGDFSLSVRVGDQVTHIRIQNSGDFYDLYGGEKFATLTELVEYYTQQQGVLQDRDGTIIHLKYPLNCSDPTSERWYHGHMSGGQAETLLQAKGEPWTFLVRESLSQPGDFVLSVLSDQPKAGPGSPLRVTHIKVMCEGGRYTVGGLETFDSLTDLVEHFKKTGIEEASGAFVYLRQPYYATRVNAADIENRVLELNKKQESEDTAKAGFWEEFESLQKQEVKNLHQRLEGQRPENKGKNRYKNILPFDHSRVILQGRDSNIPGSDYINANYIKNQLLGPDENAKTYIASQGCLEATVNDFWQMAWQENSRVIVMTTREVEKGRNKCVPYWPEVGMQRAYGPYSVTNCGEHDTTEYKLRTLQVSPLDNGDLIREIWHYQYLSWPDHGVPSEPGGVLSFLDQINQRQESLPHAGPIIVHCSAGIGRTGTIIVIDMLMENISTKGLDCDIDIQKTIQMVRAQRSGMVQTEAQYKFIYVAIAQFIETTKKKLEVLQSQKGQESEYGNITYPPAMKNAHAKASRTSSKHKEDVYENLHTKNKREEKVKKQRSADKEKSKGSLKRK
Sequence of Receptor-type tyrosine-protein phosphatase F (Homo sapiens) (P10586 whole entry): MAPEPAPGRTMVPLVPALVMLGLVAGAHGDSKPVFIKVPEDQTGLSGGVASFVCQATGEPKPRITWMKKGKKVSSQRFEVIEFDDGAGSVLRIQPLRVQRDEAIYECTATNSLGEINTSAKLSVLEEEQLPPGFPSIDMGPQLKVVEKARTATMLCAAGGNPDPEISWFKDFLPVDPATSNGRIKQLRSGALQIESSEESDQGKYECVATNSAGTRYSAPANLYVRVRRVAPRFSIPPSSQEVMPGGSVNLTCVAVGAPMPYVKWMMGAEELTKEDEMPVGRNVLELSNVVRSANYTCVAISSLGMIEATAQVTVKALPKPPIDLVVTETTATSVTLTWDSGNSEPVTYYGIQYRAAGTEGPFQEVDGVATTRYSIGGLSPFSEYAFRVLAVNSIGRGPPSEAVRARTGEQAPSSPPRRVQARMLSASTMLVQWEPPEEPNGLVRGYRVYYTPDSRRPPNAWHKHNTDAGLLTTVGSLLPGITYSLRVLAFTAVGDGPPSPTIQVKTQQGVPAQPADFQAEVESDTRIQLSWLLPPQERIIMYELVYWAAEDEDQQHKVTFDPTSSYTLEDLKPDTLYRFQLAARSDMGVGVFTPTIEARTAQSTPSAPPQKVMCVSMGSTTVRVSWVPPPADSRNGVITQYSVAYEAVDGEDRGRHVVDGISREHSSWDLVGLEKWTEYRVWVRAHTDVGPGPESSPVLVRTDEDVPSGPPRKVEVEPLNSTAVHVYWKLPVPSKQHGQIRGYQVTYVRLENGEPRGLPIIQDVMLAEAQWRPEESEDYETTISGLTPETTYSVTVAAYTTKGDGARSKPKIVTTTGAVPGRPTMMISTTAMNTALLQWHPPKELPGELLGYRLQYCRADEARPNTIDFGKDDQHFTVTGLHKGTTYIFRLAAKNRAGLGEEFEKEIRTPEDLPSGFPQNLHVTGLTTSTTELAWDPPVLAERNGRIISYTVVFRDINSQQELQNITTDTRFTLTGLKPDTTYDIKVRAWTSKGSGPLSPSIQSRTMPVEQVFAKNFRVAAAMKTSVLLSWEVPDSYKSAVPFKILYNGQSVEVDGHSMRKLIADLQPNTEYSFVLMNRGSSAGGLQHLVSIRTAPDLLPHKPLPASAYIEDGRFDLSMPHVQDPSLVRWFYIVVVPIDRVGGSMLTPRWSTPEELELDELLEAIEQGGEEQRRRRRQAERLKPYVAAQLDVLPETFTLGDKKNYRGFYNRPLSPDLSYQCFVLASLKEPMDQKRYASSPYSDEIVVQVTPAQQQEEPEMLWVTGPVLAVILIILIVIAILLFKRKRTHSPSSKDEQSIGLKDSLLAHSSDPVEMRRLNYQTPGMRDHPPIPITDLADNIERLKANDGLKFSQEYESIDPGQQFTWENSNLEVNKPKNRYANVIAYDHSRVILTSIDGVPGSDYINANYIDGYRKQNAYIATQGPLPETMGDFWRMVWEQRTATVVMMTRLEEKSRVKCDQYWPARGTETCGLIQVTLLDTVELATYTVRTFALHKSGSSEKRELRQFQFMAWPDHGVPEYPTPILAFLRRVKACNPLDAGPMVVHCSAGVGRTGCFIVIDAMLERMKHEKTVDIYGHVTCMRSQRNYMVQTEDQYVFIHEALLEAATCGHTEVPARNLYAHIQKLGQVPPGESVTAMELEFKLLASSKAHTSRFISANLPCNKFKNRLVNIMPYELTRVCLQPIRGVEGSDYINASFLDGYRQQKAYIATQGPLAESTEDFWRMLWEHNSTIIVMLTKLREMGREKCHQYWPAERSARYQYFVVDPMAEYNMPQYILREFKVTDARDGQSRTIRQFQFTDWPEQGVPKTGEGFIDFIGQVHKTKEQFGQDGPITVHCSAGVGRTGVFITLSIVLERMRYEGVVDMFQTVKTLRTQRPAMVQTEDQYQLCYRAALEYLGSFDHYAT
Sequence of Receptor-type tyrosine-protein phosphatase alpha (Homo sapiens) (P18433 20-802 limits assumed): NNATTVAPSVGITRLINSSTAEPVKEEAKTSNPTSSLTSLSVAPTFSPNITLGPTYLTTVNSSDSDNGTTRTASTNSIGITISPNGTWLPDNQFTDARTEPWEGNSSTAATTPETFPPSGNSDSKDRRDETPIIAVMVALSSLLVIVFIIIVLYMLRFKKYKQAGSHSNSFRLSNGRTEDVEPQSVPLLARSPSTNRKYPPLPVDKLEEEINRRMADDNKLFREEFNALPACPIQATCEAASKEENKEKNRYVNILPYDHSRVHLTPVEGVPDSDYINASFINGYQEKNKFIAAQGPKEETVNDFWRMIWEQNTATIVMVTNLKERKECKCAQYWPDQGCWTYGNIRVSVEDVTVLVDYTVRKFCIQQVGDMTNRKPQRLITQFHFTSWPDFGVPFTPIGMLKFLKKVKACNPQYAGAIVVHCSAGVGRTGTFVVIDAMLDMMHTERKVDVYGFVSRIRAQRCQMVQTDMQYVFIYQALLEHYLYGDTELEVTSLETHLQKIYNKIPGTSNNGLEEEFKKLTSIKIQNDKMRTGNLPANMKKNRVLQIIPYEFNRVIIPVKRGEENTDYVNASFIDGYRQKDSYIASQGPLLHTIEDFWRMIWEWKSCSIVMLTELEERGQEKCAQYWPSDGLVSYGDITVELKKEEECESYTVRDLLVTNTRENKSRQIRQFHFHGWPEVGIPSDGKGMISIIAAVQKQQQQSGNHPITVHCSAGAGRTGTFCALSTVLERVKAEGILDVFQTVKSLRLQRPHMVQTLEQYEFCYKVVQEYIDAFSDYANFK

Compound: CC(C)(C)OC(=O)NC(Cc1ccc2cc(O)ccc2c1)C(=O)O (racemic)
- pIC50 [1]: < 3.52
- Ratio IC50 [2]: 1

Compound: O=C(/C=C/c1ccccc1)NC(Cc1ccc2cc(OCc3ccccc3F)ccc2c1)C(=O)O (racemic)
- inhibition [3]: inactive
- inhibition [4]: inactive
- pIC50 [1]: 5.05
- inhibition [5]: inactive
- pIC50 [6]: 4.83
- pIC50 [7]: 4.72

Compound: O=C(/C=C/c1ccc(Cl)c(Cl)c1)NC(Cc1ccc2cc(OCc3ccccc3F)ccc2c1)C(=O)O (racemic)
- inhibition [3]: inactive
- pIC50 [8]: 4.97
- pIC50 [1]: 5.33
- inhibition [5]: inactive
- pIC50 [6]: 5.25
- pIC50 [7]: 4.82

Compound: COc1cccc(/C=C/C(=O)NC(Cc2ccc3cc(OCc4ccccc4F)ccc3c2)C(=O)O)c1 (racemic)
- inhibition [3]: inactive
- pIC50 [8]: 4.78
- pIC50 [1]: 5.09
- inhibition [5]: inactive
- Ratio IC50 [2]: 1
- pIC50 [6]: 4.97
- pIC50 [7]: 4.82

Compound: NC(Cc1ccc2cc(OCc3ccccc3F)ccc2c1)C(=O)O (racemic)
- pIC50 [1]: 4.61
- Ratio IC50 [2]: 1

Compound: CC(C)(C)OC(=O)NC(Cc1ccc2cc(OCc3ccccc3F)ccc2c1)C(=O)O (racemic)
- pIC50 [1]: 4.96
- Ratio IC50 [2]: 1

Compound: O=C(/C=C/c1ccccc1F)NC(Cc1ccc2cc(OCc3ccccc3F)ccc2c1)C(=O)O (racemic)
- inhibition [3]: inactive
- pIC50 [8]: 5.01
- pIC50 [1]: 5.60
- inhibition [5]: inactive
- Ratio IC50 [2]: 1
- pIC50 [6]: 5.34
- pIC50 [7]: 5.52

Compound: O=C(/C=C/c1cccc(F)c1)NC(Cc1ccc2cc(OCc3ccccc3F)ccc2c1)C(=O)O (racemic)
- inhibition [3]: inactive
- pIC50 [8]: 4.58
- pIC50 [1]: 5.55
- inhibition [5]: inactive
- Ratio IC50 [2]: 1
- pIC50 [6]: 5.29
- pIC50 [7]: 5.22

Compound: COc1ccc(COc2ccc3cc(CC(NC(=O)c4ccccc4)C(=O)O)ccc3c2)cc1 (racemic)
- pIC50 [1]: 4.85
- Ratio IC50 [2]: 1

Compound: Cc1ccc(/C=C/C(=O)NC(Cc2ccc3cc(OCc4ccccc4F)ccc3c2)C(=O)O)cc1 (racemic)
- inhibition [3]: inactive
- inhibition [4]: inactive
- pIC50 [1]: 5.19
- inhibition [5]: inactive
- Ratio IC50 [2]: 1
- pIC50 [6]: 4.93
- pIC50 [7]: 4.74

Compound: O=C(/C=C/c1cccc(Cl)c1)NC(Cc1ccc2cc(OCc3ccccc3F)ccc2c1)C(=O)O (racemic)
- inhibition [3]: inactive
- pIC50 [8]: 4.88
- pIC50 [1]: 5.40
- inhibition [5]: inactive
- Ratio IC50 [2]: 1
- pIC50 [6]: 5.27
- pIC50 [7]: 5.14

Compound: O=C(/C=C/c1ccc(Br)cc1)NC(Cc1ccc2cc(OCc3ccccc3F)ccc2c1)C(=O)O (racemic)
- inhibition [3]: inactive
- pIC50 [8]: 4.89
- pIC50 [1]: 5.80
- inhibition [5]: inactive
- Ratio IC50 [2]: 1
- pIC50 [6]: 5.60
- pIC50 [7]: 5.44

Compound: O=C(COc1ccc(Cl)cc1)NC(Cc1ccc2cc(OCc3ccccc3F)ccc2c1)C(=O)O (racemic)
- inhibition [3]: inactive
- inhibition [4]: inactive
- pIC50 [1]: 4.97
- inhibition [5]: inactive
- Ratio IC50 [2]: 1
- pIC50 [6]: 4.86
- pIC50 [7]: 4.76

Compound: O=C(NC(Cc1ccc2cc(O)ccc2c1)C(=O)O)c1ccccc1 (racemic)
- pIC50 [1]: < 3.52
- Ratio IC50 [2]: 1

Compound: O=C(NC(Cc1ccc2cc(OCc3ccccc3F)ccc2c1)C(=O)O)c1ccccc1 (racemic)
- inhibition [3]: inactive
- inhibition [4]: inactive
- pIC50 [1]: 5.18
- inhibition [5]: inactive
- Ratio IC50 [2]: 1
- pIC50 [6]: 4.71
- pIC50 [7]: 5.03

Compound: O=C(Cc1ccc(Cl)cc1)NC(Cc1ccc2cc(OCc3ccccc3F)ccc2c1)C(=O)O (racemic)
- inhibition [3]: inactive
- pIC50 [8]: 4.81
- pIC50 [1]: 5.10
- inhibition [5]: inactive
- Ratio IC50 [2]: 1
- pIC50 [6]: 5.07
- pIC50 [7]: 4.89

Compound: O=C(/C=C/c1ccc(F)cc1)NC(Cc1ccc2cc(OCc3ccccc3F)ccc2c1)C(=O)O (racemic)
- inhibition [3]: inactive
- pIC50 [8]: 4.73
- pIC50 [1]: 5.47
- inhibition [5]: inactive
- Ratio IC50 [2]: 1
- pIC50 [6]: 5.18
- pIC50 [7]: 5.22

Compound: COc1ccc(/C=C/C(=O)NC(Cc2ccc3cc(OCc4ccccc4F)ccc3c2)C(=O)O)cc1 (racemic)
- inhibition [3]: inactive
- inhibition [4]: inactive
- pIC50 [1]: 5.23
- inhibition [5]: inactive
- Ratio IC50 [2]: 1
- pIC50 [6]: 4.85
- pIC50 [7]: 5.04

Compound: C[C@H]1[C@H](C)CC[C@]2(C(=O)O)CC[C@]3(C)C(=CC[C@@H]4[C@@]5(C)CC[C@H](O)C(C)(C)[C@@H]5CC[C@]43C)[C@H]12 [URSOLIC ACID]
- pIC50 [7]: 5.17

Compound: COc1ccc(/C=C/C(=O)NC(Cc2ccc3cc(OCc4ccccc4F)ccc3c2)C(=O)O)cc1OC (racemic)
- inhibition [3]: inactive
- inhibition [4]: inactive
- pIC50 [1]: 5.35
- inhibition [5]: inactive
- Ratio IC50 [2]: 1
- pIC50 [6]: 5.15
- pIC50 [7]: 5.02

Compound: O=C(CCc1ccccc1)NC(Cc1ccc2cc(OCc3ccccc3F)ccc2c1)C(=O)O (racemic)
- inhibition [3]: inactive
- inhibition [4]: inactive
- pIC50 [1]: 4.94
- inhibition [5]: inactive
- pIC50 [6]: 4.82
- pIC50 [7]: 4.56

Compound: O=C(/C=C/c1ccccc1Cl)NC(Cc1ccc2cc(OCc3ccccc3F)ccc2c1)C(=O)O (racemic)
- inhibition [3]: inactive
- pIC50 [8]: 5.61
- pIC50 [1]: 5.90
- inhibition [9]: tde
- inhibition [10]: Active
- inhibition [5]: inactive
- Ratio IC50 [2]: 3
- pIC50 [6]: 5.51
- pIC50 [7]: 5.42

Compound: O=C(/C=C/c1ccccc1Br)NC(Cc1ccc2cc(OCc3ccccc3F)ccc2c1)C(=O)O (racemic)
- inhibition [3]: inactive
- pIC50 [8]: 4.96
- pIC50 [1]: 5.75
- inhibition [5]: inactive
- Ratio IC50 [2]: 1
- pIC50 [6]: 5.54
- pIC50 [7]: 5.33

Compound: O=C(/C=C/c1ccc(Cl)cc1)NC(Cc1ccc2cc(OCc3ccccc3F)ccc2c1)C(=O)O (racemic)
- inhibition [3]: inactive
- pIC50 [8]: 4.79
- pIC50 [1]: 5.59
- inhibition [5]: inactive
- Ratio IC50 [2]: 1
- pIC50 [6]: 5.58
- pIC50 [7]: 5.36

Compound: O=C(/C=C/c1ccc(Cl)cc1Cl)NC(Cc1ccc2cc(OCc3ccccc3F)ccc2c1)C(=O)O (racemic)
- inhibition [3]: inactive
- pIC50 [8]: 4.90
- pIC50 [1]: 5.37
- inhibition [5]: inactive
- Ratio IC50 [2]: 1
- pIC50 [6]: 5.05
- pIC50 [7]: 5.21

Compound: O=C(NC(Cc1ccc2cc(OCc3ccc(Cl)cc3)ccc2c1)C(=O)O)c1ccccc1 (racemic)
- pIC50 [1]: 4.66
- Ratio IC50 [2]: 1
